Measured values as given in publication PMC9574760 (Food Chemistry: Molecular Sciences, 2022).
Ends that are not written are not given here.

Columns and labels:
[1] = tested on: porcine pepsin; experiment: In vitro simulated gastric digestion stability, RP-HPLC; type: in vitro ADME; settings: pig, simulated gastric fluid with porcine pepsin, pH 2
Outline: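 Test peptide was digested with […] porcine pepsin at pH 2.0 ([…] KCl-HCl) and an enzyme:substrate ratio of 1:30 (w/w). Digestion ran 2 h at 37℃, shaking at 170 rpm. Enzyme was inactivated in boiling water for 10 min and the digest centrifuged at 6000 × g for 15 min. Peptide before and after digestion was compared by C18 RP-HPLC with water/0.1 % TFA and acetonitrile/0.1 % TFA, 1.0 mL/min, 220 nm detection; triplicate.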

[2] = molecular target: T1, elastase (Sus scrofa, UniProt P00772); experiment: Elastase inhibition test; type: biochemical
Outline: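 Elastase from the commercial supply; test compound in 50 mM Tris-HCl, pH 8.0. The 1 mM substrate solution and the sample (buffer for the negative control) were mixed and A410 was read. Then 100 mU/mL elastase was added and incubated 5 min at 25℃, stopped with 2 M HCl, and A410 was read again. EGCG reference at 0.5 mg/mL; three independent experiments.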

[3] = molecular target: T1, elastase; settings: bovine elastin peptides; ref Liu, Su, Zhou, Zhang, Zheng, & Zhao, 2018; cited from earlier work

T1 sequence (P00772 27-266): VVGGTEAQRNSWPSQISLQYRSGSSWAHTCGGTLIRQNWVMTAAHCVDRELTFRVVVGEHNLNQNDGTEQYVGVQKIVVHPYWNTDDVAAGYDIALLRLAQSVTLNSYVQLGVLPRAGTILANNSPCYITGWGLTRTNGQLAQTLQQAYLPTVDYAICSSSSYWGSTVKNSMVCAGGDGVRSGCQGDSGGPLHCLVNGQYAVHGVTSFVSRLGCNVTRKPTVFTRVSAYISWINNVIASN

Substance | remaining at 2 h, 1 mg/mL [1] | IC50 [2] | elastase inhibitory activity (in words) [3]
FFVPF [FFVPF, Phe-Phe-Val-Pro-Phe] | 87.5 ± 1.24% | 715 µM | –
GLGPGVG | – | – | weakly active
GLPY | – | – | most active
GPGGVGAL | – | – | weakly active
